# Laboratory results reported in ChEMBL document CHEMBL5649168, “Discovery of a selective catalytic p300/CBP inhibitor that targets lineage-specific tumours” (Nature, 2017).
# Active and inactive are the calls of the source. No cut-off for these calls is given here.
# What was measured:
# [1] = molecular target: Serine/threonine-protein kinase pim-2 (Homo sapiens, UniProt Q9P1W9); experiment: Inhibition of Pim2 (unknown origin)
# NCI-H1693 = experiment: Antiproliferative activity against human NCI-H1693 cells assessed as inhibition of cell viability incubated for 3 to 5 days by Celltiter-Glo luminescent assay; assay type: functional, cell-based
# [2] = molecular target: Rho-associated protein kinase 2 (Homo sapiens, UniProt O75116); experiment: Inhibition of Rock2 (unknown origin)
# Granta-519 = experiment: Antiproliferative activity against human Granta-519 cells assessed as inhibition of cell viability incubated for 3 to 5 days by Celltiter-Glo luminescent assay; assay type: functional, cell-based
# [3] = AUC in CB17 SCID mouse xenografted with LuCaP-77 CR cell at 50 mg/kg, ip administered for 7 days; assay type: ADME, organism-based; conditions: in vivo, time 7 day
# [4] = molecular target: G protein-coupled receptor kinase 5 (Homo sapiens, UniProt P34947); experiment: Inhibition of GRK5 (unknown origin)
# [5] = molecular target: Tyrosine-protein kinase Fyn (Homo sapiens, UniProt P06241); experiment: Inhibition of Fyn (unknown origin)
# U-2940 = experiment: Antiproliferative activity against human U-2940 cells assessed as inhibition of cell viability incubated for 3 to 5 days by Celltiter-Glo luminescent assay; assay type: functional, cell-based
# [6] = molecular target: Inhibitor of nuclear factor kappa-B kinase subunit epsilon (Homo sapiens, UniProt Q14164); experiment: Inhibition of IKKE (unknown origin)
# [7] = molecular target: Tyrosine-protein kinase SYK (Homo sapiens, UniProt P43405); experiment: Inhibition of Syk (unknown origin)
# [8] = molecular target: Mitogen-activated protein kinase 14 (Homo sapiens, UniProt Q16539); experiment: Inhibition of p38alpha (unknown origin)
# DB = experiment: Antiproliferative activity against human DB cells assessed as inhibition of cell viability incubated for 3 to 5 days by Celltiter-Glo luminescent assay; assay type: functional, cell-based
# [9] = molecular target: T1, CREB-binding protein/Histone acetyltransferase p300 (Homo sapiens, UniProt Q09472+Q92793); experiment: Inhibition of p300/CBP in human 22Rv1 cells assessed as reduction in H3K9Ac level incubated for 24 hrs by Hoechst 33342 staining based high content microscopy analysis; assay type: cell-based
# T1 sequence (Q09472 whole entry, looked up): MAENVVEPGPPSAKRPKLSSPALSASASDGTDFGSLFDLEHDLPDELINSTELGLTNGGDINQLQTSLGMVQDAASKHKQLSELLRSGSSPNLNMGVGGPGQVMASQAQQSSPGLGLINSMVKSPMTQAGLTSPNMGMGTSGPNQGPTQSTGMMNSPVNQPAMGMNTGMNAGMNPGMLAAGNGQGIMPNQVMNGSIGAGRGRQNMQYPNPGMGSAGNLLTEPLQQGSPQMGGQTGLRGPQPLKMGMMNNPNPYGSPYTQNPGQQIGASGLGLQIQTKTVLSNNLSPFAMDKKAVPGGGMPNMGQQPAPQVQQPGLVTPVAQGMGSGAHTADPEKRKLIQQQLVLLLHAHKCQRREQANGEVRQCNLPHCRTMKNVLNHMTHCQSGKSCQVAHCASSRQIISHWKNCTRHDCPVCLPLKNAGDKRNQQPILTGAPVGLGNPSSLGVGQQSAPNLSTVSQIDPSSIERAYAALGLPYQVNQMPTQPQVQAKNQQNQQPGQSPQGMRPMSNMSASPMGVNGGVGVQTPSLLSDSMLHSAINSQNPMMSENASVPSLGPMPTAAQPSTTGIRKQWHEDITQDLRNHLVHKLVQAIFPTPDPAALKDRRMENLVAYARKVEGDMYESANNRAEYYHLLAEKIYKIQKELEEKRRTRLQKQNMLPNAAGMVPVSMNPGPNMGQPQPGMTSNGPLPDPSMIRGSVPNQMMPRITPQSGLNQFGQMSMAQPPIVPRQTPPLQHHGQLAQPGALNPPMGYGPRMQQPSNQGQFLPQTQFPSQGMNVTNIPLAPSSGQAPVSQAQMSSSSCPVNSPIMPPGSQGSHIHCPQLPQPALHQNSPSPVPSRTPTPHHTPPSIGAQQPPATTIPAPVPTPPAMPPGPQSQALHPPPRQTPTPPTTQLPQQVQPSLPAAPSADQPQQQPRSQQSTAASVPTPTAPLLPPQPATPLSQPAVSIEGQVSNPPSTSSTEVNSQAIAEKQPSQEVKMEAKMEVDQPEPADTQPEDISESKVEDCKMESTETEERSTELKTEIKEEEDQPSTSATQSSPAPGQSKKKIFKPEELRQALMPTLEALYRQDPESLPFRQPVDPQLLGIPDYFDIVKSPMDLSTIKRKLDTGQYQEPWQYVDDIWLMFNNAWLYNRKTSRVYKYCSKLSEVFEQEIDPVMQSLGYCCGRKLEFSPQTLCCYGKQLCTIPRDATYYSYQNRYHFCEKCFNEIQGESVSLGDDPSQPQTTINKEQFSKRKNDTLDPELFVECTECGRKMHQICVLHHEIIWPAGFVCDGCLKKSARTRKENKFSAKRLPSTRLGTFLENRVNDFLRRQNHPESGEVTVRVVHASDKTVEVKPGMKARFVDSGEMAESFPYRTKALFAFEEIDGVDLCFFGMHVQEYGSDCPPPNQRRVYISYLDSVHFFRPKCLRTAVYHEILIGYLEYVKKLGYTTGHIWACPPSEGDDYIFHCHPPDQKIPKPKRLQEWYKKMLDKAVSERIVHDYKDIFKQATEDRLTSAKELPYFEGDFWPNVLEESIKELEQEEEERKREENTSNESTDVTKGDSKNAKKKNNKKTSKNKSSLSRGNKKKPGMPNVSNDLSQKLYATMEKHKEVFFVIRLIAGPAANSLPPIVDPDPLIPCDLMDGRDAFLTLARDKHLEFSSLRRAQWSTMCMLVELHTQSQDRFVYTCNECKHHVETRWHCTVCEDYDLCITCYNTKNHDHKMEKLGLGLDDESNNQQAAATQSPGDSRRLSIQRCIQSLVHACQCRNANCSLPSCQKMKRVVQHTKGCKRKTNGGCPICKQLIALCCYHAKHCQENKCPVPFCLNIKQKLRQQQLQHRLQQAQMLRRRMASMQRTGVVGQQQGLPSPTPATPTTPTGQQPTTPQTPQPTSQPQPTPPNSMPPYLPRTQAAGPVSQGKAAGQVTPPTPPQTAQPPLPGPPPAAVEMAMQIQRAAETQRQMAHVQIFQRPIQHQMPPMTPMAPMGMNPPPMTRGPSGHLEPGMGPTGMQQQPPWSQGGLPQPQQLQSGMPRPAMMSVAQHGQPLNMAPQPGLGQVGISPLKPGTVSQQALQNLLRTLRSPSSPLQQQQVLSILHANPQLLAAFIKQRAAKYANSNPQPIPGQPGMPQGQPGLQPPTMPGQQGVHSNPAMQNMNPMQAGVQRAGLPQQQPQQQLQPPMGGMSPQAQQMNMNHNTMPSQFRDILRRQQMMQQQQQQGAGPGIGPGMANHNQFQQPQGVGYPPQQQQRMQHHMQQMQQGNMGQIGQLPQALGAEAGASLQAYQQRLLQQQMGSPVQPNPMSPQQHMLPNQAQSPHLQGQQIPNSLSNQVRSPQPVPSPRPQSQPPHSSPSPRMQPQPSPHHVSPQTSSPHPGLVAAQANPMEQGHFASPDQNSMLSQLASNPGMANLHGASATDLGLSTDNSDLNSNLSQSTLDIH
# T1 sequence (Q92793 whole entry, looked up): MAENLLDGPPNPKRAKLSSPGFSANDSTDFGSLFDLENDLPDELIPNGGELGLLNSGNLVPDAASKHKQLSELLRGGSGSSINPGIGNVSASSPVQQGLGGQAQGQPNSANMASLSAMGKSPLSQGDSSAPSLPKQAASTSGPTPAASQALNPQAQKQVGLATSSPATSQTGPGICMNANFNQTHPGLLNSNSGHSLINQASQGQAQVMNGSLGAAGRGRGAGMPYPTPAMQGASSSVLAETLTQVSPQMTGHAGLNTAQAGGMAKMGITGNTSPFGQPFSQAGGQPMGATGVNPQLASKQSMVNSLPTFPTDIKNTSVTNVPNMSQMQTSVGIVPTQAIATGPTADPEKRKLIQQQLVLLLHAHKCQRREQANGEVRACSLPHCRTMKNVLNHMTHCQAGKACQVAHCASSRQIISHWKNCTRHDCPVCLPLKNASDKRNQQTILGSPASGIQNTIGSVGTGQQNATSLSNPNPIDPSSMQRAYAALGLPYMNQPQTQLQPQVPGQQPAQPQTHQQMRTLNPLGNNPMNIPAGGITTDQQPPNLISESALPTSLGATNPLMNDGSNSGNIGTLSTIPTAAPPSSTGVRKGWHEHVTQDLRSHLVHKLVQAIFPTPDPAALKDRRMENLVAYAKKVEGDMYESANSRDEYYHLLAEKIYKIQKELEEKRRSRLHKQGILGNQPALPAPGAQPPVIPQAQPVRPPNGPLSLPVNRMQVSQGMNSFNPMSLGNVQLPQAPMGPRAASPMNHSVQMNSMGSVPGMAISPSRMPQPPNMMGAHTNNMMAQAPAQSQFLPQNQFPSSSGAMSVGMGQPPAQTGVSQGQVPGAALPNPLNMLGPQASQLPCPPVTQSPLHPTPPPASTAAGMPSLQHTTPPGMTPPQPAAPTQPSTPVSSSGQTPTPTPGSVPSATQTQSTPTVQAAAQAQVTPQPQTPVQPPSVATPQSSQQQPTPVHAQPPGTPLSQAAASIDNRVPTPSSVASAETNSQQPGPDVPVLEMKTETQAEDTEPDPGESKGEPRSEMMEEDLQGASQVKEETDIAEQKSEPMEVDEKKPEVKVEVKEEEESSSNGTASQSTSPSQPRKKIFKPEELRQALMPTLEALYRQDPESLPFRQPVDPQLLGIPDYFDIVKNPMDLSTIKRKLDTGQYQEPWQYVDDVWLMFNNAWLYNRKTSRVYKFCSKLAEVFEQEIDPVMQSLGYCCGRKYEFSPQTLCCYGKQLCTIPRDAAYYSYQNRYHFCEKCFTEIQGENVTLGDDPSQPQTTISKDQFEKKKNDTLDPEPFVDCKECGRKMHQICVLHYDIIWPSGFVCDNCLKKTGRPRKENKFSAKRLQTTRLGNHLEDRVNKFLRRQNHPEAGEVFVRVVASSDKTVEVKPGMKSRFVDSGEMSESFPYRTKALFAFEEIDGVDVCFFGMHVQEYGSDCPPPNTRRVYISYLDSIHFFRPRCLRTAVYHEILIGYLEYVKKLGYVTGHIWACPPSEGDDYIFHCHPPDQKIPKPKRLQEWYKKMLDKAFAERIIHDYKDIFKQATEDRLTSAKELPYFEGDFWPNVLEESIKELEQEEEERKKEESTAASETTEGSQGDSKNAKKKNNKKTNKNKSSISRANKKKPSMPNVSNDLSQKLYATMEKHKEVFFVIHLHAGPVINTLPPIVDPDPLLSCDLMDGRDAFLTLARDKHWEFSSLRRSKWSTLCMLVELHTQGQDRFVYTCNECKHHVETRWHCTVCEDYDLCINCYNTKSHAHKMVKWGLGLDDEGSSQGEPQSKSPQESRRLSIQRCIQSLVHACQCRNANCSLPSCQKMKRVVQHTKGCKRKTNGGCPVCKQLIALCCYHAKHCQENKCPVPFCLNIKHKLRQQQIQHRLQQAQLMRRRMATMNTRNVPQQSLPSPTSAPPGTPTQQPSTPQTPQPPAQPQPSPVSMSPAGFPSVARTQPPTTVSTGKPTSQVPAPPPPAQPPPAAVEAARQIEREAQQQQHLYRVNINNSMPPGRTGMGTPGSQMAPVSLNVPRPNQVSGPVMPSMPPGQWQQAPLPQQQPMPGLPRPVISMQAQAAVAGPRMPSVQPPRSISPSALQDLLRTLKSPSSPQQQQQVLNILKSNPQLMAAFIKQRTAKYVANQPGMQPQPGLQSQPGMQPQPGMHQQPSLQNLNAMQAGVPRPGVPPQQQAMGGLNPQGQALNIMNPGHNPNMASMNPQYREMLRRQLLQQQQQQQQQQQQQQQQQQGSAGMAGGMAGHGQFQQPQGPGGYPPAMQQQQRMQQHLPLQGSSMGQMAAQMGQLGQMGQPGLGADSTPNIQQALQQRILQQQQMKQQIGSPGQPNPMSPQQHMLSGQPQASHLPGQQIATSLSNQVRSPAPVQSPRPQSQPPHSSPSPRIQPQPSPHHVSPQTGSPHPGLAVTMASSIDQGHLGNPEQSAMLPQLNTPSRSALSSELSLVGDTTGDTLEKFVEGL
# In short: (§1)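 Cells received an 8-point half-log dilution series from 10 µM. They were then fixed in 10% formaldehyde (10 min, RT), permeabilised with 0.1% Triton X-100 and blocked with 1% BSA for 1 h. Primary antibodies were applied overnight at 4 °C, followed by Alexa488 anti-rabbit, Alexa555 anti-mouse and Hoechst 33342 for 1 h. Fifteen fields per well were imaged and average mean intensity taken. EC50 came from a sigmoidal fit.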
# [10] = Half life in CB17 SCID mouse xenografted with LuCaP-77 CR cell at 200 mg/kg, ip administered for 7 days; assay type: ADME, organism-based; conditions: in vivo, time 7 day
# NCI-H209 = experiment: Antiproliferative activity against human NCI-H209 cells assessed as inhibition of cell viability incubated for 3 to 5 days by Celltiter-Glo luminescent assay; assay type: functional, cell-based
# [11] = molecular target: T1, CREB-binding protein/Histone acetyltransferase p300; experiment: Inhibition of p300/CBP in human 22Rv1 cells assessed as reduction in H3K9Ac level incubated for 3 hrs by Hoechst 33342 staining based high content microscopy analysis; assay type: cell-based; in short: as §1
# in vivo = conditions: CB17 SCID, mouse, brain/plasma, po, 500 mg/kg
# [12] = molecular target: NT-3 growth factor receptor (Homo sapiens, UniProt Q16288); experiment: Inhibition of TrkC (unknown origin)
# [13] = molecular target: T1, CREB-binding protein/Histone acetyltransferase p300; experiment: Inhibition of p300/CBP in human 22Rv1 cells assessed as reduction in H3K9Ac level incubated for 1 hr by Hoechst 33342 staining based high content microscopy analysis; assay type: cell-based; in short: as §1
# MDA-MB-436 = experiment: Antiproliferative activity against human MDA-MB-436 cells assessed as inhibition of cell viability incubated for 3 to 5 days by Celltiter-Glo luminescent assay; assay type: functional, cell-based
# VCaP = experiment: Antiproliferative activity against human VCaP cells assessed as inhibition of cell viability incubated for 3 to 5 days by Celltiter-Glo luminescent assay; assay type: functional, cell-based
# Activated CDC42 kinase 1 = Activated CDC42 kinase 1 (Homo sapiens, UniProt Q07912); experiment: Inhibition of TNK2 (unknown origin)
# KMS-11 = experiment: Antiproliferative activity against human KMS-11 cells assessed as inhibition of cell viability incubated for 3 to 5 days by Celltiter-Glo luminescent assay; assay type: functional, cell-based
# HL-60 = experiment: Antiproliferative activity against human HL-60 cells assessed as inhibition of cell viability incubated for 3 to 5 days by Celltiter-Glo luminescent assay; assay type: functional, cell-based
# NCI-H522 = experiment: Antiproliferative activity against human NCI-H522 cells assessed as inhibition of cell viability incubated for 3 to 5 days by Celltiter-Glo luminescent assay; assay type: functional, cell-based
# OPM-2 = experiment: Antiproliferative activity against human OPM-2 cells assessed as inhibition of cell viability incubated for 3 to 5 days by Celltiter-Glo luminescent assay; assay type: functional, cell-based
# Daudi = experiment: Antiproliferative activity against human Daudi cells assessed as inhibition of cell viability incubated for 3 to 5 days by Celltiter-Glo luminescent assay; assay type: functional, cell-based
# [14] = molecular target: Platelet-derived growth factor receptor alpha (Homo sapiens, UniProt P16234); experiment: Inhibition of PDGFRalpha (unknown origin)
# CREB-binding protein = CREB-binding protein (Homo sapiens, UniProt Q92793); experiment: Inhibition of CBP in human 22Rv1 cells at 3 uM incubated for 24 hrs by Western blotting analysis; assay type: cell-based
# SK-MEL-5 = experiment: Antiproliferative activity against human SK-MEL-5 cells assessed as inhibition of cell viability incubated for 3 to 5 days by Celltiter-Glo luminescent assay; assay type: functional, cell-based
# DU-145 = experiment: Antiproliferative activity against human DU-145 cells assessed as inhibition of cell viability incubated for 3 to 5 days by Celltiter-Glo luminescent assay; assay type: functional, cell-based
# [15] = molecular target: Hepatocyte growth factor receptor (Homo sapiens, UniProt P08581); experiment: Inhibition of c-MET (unknown origin)
# SUD4 = experiment: Antiproliferative activity against human SU-DHL-4 cells assessed as inhibition of cell viability incubated for 3 to 5 days by Celltiter-Glo luminescent assay; assay type: functional, cell-based
# MDA-MB-231 = experiment: Antiproliferative activity against human MDA-MB-231 cells assessed as inhibition of cell viability incubated for 3 to 5 days by Celltiter-Glo luminescent assay; assay type: functional, cell-based
# [16] = molecular target: Ribosomal protein S6 kinase alpha-3 (Homo sapiens, UniProt P51812); experiment: Inhibition of Rsk2 (unknown origin)
# RL = experiment: Antiproliferative activity against human RL cells assessed as inhibition of cell viability incubated for 3 to 5 days by Celltiter-Glo luminescent assay; assay type: functional, cell-based
# OCI-Ly3 = experiment: Antiproliferative activity against human OCILY3 cells assessed as inhibition of cell viability incubated for 3 to 5 days by Celltiter-Glo luminescent assay; assay type: functional, cell-based
# L-363 = experiment: Antiproliferative activity against human L-363 cells assessed as inhibition of cell viability incubated for 3 to 5 days by Celltiter-Glo luminescent assay; assay type: functional, cell-based
# HCC1395 = experiment: Antiproliferative activity against human HCC1395 cells assessed as inhibition of cell viability incubated for 3 to 5 days by Celltiter-Glo luminescent assay; assay type: functional, cell-based
# [17] = Cmax in CB17 SCID mouse xenografted with LuCaP-77 CR cell at 100 mg/kg, ip administered for 7 days; assay type: ADME, organism-based; conditions: in vivo, time 7 day
# Chain of Serine/threonine-protein kinase pim-2 (Q9P1W9 whole entry): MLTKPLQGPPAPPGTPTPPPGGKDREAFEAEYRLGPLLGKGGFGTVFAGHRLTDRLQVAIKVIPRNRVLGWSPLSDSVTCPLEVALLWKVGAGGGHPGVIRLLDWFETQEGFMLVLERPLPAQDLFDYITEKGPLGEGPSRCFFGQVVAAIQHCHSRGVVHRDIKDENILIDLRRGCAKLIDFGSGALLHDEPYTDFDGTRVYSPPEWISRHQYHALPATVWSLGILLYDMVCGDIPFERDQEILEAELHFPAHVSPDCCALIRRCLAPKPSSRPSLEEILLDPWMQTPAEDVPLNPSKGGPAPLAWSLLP
smiles,measurement,setting,value
CNC(=O)Nc1ccc2c(c1)CC[C@@]21OC(=O)N(CC(=O)N(Cc2ccc(F)cc2)[C@@H](C)C(F)(F)F)C1=O [A-485],IC50,[1],> 10000 nM
same,EC50,NCI-H1693,2370 nM
same,IC50,[2],> 10000 nM
same,EC50,Granta-519,3280 nM
same,AUC at 168 h,[3],91200 ng·h/mL
same,IC50,[4],> 10000 nM
same,IC50,[5],> 10000 nM
same,EC50,U-2940,1330 nM
same,IC50,[6],> 10000 nM
same,IC50,[7],> 10000 nM
same,IC50,[8],> 10000 nM
same,EC50,DB,770 nM
same,INH,[9],> 10 µM
same,half-life,[10],3 h
same,EC50,NCI-H209,400 nM
same,INH,[11],> 10 µM
same,Kp at 24 h,in vivo,0.03
same,IC50,[12],> 10000 nM
same,INH,[13],> 10 µM
same,EC50,MDA-MB-436,> 10000 nM
same,EC50,VCaP,40 nM
same,IC50,Activated CDC42 kinase 1,> 10000 nM
same,EC50,KMS-11,240 nM
same,EC50,HL-60,> 10000 nM
same,EC50,NCI-H522,3520 nM
same,EC50,OPM-2,620 nM
same,EC50,Daudi,430 nM
same,IC50,[14],> 10000 nM
same,inhibition,CREB-binding protein,inactive
same,EC50,SK-MEL-5,910 nM
same,EC50,DU-145,> 10000 nM
same,IC50,[15],> 10000 nM
same,EC50,SUD4,720 nM
same,EC50,MDA-MB-231,> 10000 nM
same,IC50,[16],> 10000 nM
same,EC50,RL,1050 nM
same,EC50,OCI-Ly3,490 nM
same,EC50,L-363,510 nM
same,EC50,HCC1395,> 10000 nM
same,Cmax,[17],75.5 µg/mL
